Results on 18 compounds are retold here after ChEMBL document CHEMBL5321236, “Fluoro-labelled sp2-iminoglycolipids with immunomodulatory properties” (Eur J Med Chem, 2023).

Series [1] concerns A549. The series can be described thus: Growth inhibition of human A549 cells measured after 48 hrs by SRB colorimetric assay. It counts as functional. Put shortly:
(§1)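 NCI-based protocol with sulforhodamine B read-out. Seeded 2500 (A549, HBL-100, HeLa, SW1573), 5000 (T-47D, WiDr, SW1573/P-gp) or 7000 (BJ-hTERT) cells/well. Exposed 48 h to serial decimal dilutions, 0.001–100 μM, from 40 mM DMSO stock. GI50 by NCI formulas; mean of three or more experiments ± SD.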
In general terms: Sulforhodamine B stains cellular protein and so reports cell mass.

Series [2] has as its system HBL-100. Kind of series: Growth inhibition of human HBL-100 cells measured after 48 hrs by SRB colorimetric assay. It counts as functional. Put shortly:
as §1

For series [3], the system named is HeLa. The series can be described thus: Growth inhibition of human HeLa cells measured after 48 hrs by SRB colorimetric assay. It counts as functional. Put shortly:
as §1

In series [4] the test system is SW1573. The series can be described thus: Growth inhibition of human SW1573 cells measured after 48 hrs by SRB colorimetric assay. Format: functional. The essentials: as §1
The test system of series [5] is T47D. Kind of series: Growth inhibition of human T47D cells measured after 48 hrs by SRB colorimetric assay. Format: functional. The essentials: as §1
The subject of series [6] is WiDr. The series can be described thus: Growth inhibition of human WiDr cells measured after 48 hrs by SRB colorimetric assay. Format: functional. The essentials:
as §1

The test system of series [7] is BV-2. Kind of series: Cytotoxicity against mouse BV-2 cells at 10 uM measured after 24 hr by crystal violet staining based analysis. Format: toxicity, cell-based. The settings on record: bv-2, 24 h. The essentials:
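Bv.2 cells grown to 70% confluence, exposed 24 h in serum-free medium to 0.1, 1.0, 10 and 25 μM. Fixed with 1% glutaraldehyde, stained with 0.1% crystal violet, dye released in 10% acetic acid, absorbance 590 nm. Mean ± SEM, n ≥ 3 independent experiments.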

For series [8], the system named is BV-2. Kind of series: Protection against LPS induced inflammation in mouse BV-2 cells assessed as decrease in IL1-beta mRNA expression at 10 uM incubated for 24 hrs with LPS stimulation by qRT-PCR analysis. (In general: Real-time PCR tracks product formation cycle by cycle.)
The test system of series [9] is BV-2. The series can be described thus: Protection against LPS induced inflammation in mouse BV-2 cells assessed as decrease in Tnf-alpha mRNA expression at 10 uM incubated for 24 hrs with LPS stimulation by qRT-PCR analysis.
For series [10], the system named is SW1573. The series can be described thus: Growth inhibition of human SW1573 cells measured after 48 hrs in absence of verapamil by SRB colorimetric assay. It counts as functional. The essentials:
(§2)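 NCI-based protocol with sulforhodamine B read-out. Cells grown in RPMI 1640 with 5% FBS and 1 mM glutamine at 37 °C, 5% CO₂. Seeded 2500 (A549, HBL-100, HeLa, SW1573), 5000 (T-47D, WiDr, SW1573/P-gp) or 7000 (BJ-hTERT) cells/well. Exposed 48 h to serial decimal dilutions, 0.001–100 μM, from 40 mM DMSO stock. GI50 by NCI formulas; mean of three or more experiments ± SD.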

Series [11] has as its system SW1573. Kind of series: Growth inhibition of human SW1573 cells overexpressing P-glycoprotein measured after 48 hrs in absence of verapamil by SRB colorimetric assay. Format: functional. The essentials:
as §2

Series [12] relates to SW1573. Kind of series: Growth inhibition of human SW1573 cells measured after 48 hrs in presence of verapamil by SRB colorimetric assay. Format: functional. Put shortly: as §2
Series [13] relates to SW1573. The series can be described thus: Growth inhibition of human SW1573 cells overexpressing P-glycoprotein measured after 48 hrs in presence of verapamil by SRB colorimetric assay. Format: functional. Put shortly:
as §2

The nature of series [14]: Resistance factor, ratio of GI50 for growth inhibition of human SW1573 cells overexpressing P-glycoprotein measured after 48 hrs in absence of verapamil to GI50 for growth inhibition of human SW1573 cells measured after 48 hrs in absence of verapamil. Format: functional. Put shortly:
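Resistance factor: GI50 in P-gp-overexpressing SW1573 divided by GI50 in parental SW1573, each from 48 h SRB growth-inhibition assay without verapamil. Values are means of three or more independent experiments.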

Series [15] can be described thus: Resistance factor, ratio of GI50 for growth inhibition of human SW1573 cells overexpressing P-glycoprotein measured after 48 hrs in presence of verapamil to GI50 for growth inhibition of human SW1573 cells measured after 48 hrs in presence of verapamil. It counts as functional. Put shortly: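 SW1573 parental and P-gp-overexpressing cells given 48 h exposure to serial dilutions (0.001–100 μM) in medium containing verapamil at a final 10 μM as P-gp transport inhibitor. SRB read-out, GI50 by NCI formulas. Resistance factor taken as GI50 in SW1573/P-gp divided by GI50 in SW1573.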

Series [16] has as its system BV-2. Kind of series: Antiinflammatory activity in mouse BV-2 cells assessed as restoration of […] expression level at 10 uM incubated for 24 hrs with LPS stimulation by qRT-PCR analysis. Format: functional, cell-based. Put shortly: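 Bv.2 microglia stimulated with LPS 200 ng/mL with or without compound at 10 μM for 24 h. Arg1 mRNA measured by qRT-PCR, Actinb as housekeeping gene, 2^-ΔΔCT method, fold change relative to basal. n ≥ 4 independent experiments in triplicate.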

Series [17] addresses Mitogen-activated protein kinase 14 (Mus musculus) (UniProt P47811). Kind of series: Inhibition of LPS-stimulated p38 alpha phosphorylation in mouse BV-2 cells at 10 uM measured after 30 mins by Western blot analysis. Format: cell-based. Put shortly: (§3)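 Bv.2 cells exposed with or without LPS for 15–90 min. Protein extracts run on SDS-PAGE, blotted to PVDF, probed with anti-phospho-p38α MAPK and anti-total p38α MAPK (1:1000), ECL detection. Quantified by densitometry, mean ± SEM, n = 3.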
In general terms: A western blot detects proteins with antibodies after separation by electrophoresis.

For series [18] the target is unchanged. The series can be described thus: Inhibition of LPS-stimulated p38 alpha phosphorylation in mouse BV-2 cells at 10 uM measured after 60 to 90 mins by Western blot analysis. It counts as cell-based. The note with it: time 60-90 min. Put shortly: as §3

The source made the active and inactive calls. The calls are words filed in the database; no cut-off is given here.

Mitogen-activated protein kinase 14 (Mus musculus), sequence (P47811 whole entry): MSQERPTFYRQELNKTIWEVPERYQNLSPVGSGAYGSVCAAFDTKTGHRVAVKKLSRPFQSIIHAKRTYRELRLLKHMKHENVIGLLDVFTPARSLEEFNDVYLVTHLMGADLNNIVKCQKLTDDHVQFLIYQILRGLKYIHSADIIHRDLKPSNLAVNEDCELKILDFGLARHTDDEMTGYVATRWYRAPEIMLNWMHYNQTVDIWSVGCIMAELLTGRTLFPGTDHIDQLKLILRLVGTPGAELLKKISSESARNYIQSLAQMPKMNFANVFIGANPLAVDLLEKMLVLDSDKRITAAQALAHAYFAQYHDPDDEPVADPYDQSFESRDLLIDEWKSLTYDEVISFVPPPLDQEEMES

For orientation: GI50 means the concentration at which growth is held to half of that of the control. As for `CCCCCCCCCCCCS(=O)(=O)[C@@H]1[C@H](O)[C@@H](OCc2ccccc2)[C@H](O)[C@H]2COC(=O)N21`, the GI50 in series [1] came to 7.1 µM; in [2], 15 µM; in series [3] it was 9.2 µM; in series [4] it was 10 µM; in series [5], 14 µM; in series [6], 13 µM. The Activity entry in [7] is recorded as “Non-Toxic”. Further, the outcome in [8] and in [9] was Active.
Regarding `CCCCCCCCCCCCS[C@@H]1[C@H](F)[C@@H](OCc2ccccc2)[C@H](O)[C@H]2COC(=O)N21`, the concentration for 50% growth inhibition (GI50) in [1] worked out at 18 µM; in series [2], 19 µM; in [3], 13 µM; in series [4], 19 µM; in series [5], 18 µM; in series [6] it was 20 µM.
As to `O=C1OC[C@@H]2[C@@H](O)[C@H](OCc3ccccc3)[C@H](F)[C@@H](O)N12`, the concentration for 50% growth inhibition (GI50) in series [1], in series [2], in series [3], in [4], in series [5] and in series [6] was above 100 µM throughout.
Take `O=C1OC[C@@H]2[C@@H](O)[C@H](O)[C@H](O)[C@@H](O)N12`: the GI50 in series [1], in series [2], in series [3], in series [4], in series [5] and in [6] was above 100 µM throughout.
Regarding `O=C1OC[C@@H]2[C@@H](O)[C@H](O)[C@@H](O)[C@@H](O)N12`, the 50% growth inhibitory concentration (GI50) in series [1], in [2], in series [3], in series [4], in [5] and in [6] was above 100 µM throughout.
On to `CCCCCCCCCCCCS(=O)(=O)[C@@H]1[C@@H](F)[C@@H](OCc2ccccc2)[C@H](O)[C@H]2COC(=O)N21`, for which the GI50 in series [1] came to 4.2 µM; in series [2] it was 3.4 µM; in series [3] it was 3.6 µM; in [4] it was 4.5 µM; in [5], 3.8 µM; in series [6], 4.3 µM.
For `CC(=O)O[C@H]1C(=O)[C@@]2(C)[C@H]([C@H](OC(=O)c3ccccc3)[C@]3(O)C[C@H](OC(=O)[C@H](O)[C@@H](NC(=O)c4ccccc4)c4ccccc4)C(C)=C1C3(C)C)[C@]1(OC(C)=O)CO[C@@H]1C[C@@H]2O` [PACLITAXEL], the GI50 in series [10] came out at 0.00053 µM; in series [11] it was 0.3 µM; in series [12], 0.00046 µM; in series [13], 0.00031 µM. Besides, the RatioGI50 in series [14] was 564; in series [15], 0.7.
Take `CCCCCCCCCCCCS[C@@H]1[C@@H](F)[C@@H](OCc2ccccc2)[C@H](O)[C@H]2COC(=O)N21`: the GI50 in series [1] turned out to be 13 µM; in [2], 18 µM; in series [3], 19 µM; in series [4], 18 µM; in [5] it was 20 µM; in [6] it was 18 µM.
`CCCCCCCCCCCCS(=O)(=O)[C@@H]1[C@H](F)[C@@H](OCc2ccccc2)[C@H](O)[C@H]2COC(=O)N21`: the GI50 in [1] is 4.3 µM; in series [2], 4.2 µM; in series [3], 3.3 µM; in [4], 4.2 µM; in series [5] it was 9.7 µM; in series [6], 3.6 µM. For the same compound, the Activity result in [7] is reported as “Non-Toxic”. The result in series [16], in [8] and in series [9] was Active. For the same compound, the inhibition entry in series [17] and in series [18] was “inactive” each time.
`O=C1OC[C@@H]2[C@@H](O)[C@H](OCc3ccccc3)[C@@H](F)[C@@H](O)N12`: the 50% growth inhibitory concentration (GI50) in series [1], in series [2], in series [3], in series [4], in series [5] and in series [6] was above 100 µM in each case.
In the case of `CCCCCCCCCCCCS[C@@H]1[C@H](F)[C@@H](O)[C@H](O)[C@H]2COC(=O)N21`, the GI50 turned out to be 17 µM in series [1]; 22 µM in series [2]; 19 µM in series [3]; 22 µM in series [4]; 21 µM in series [5]; 21 µM in series [6]. Moreover, the Activity result in series [7] is given as “Non-Toxic”. The result in series [8] and in series [9] was Active.
As for `O=C1OC[C@@H]2[C@@H](O)[C@H](O)[C@@H](F)[C@@H](O)N12`, the GI50 in series [1], in series [2], in series [3], in series [4], in [5] and in [6] was above 100 µM throughout. For the same compound, the Activity entry in [7] is given as “Non-Toxic”. The outcome in series [8] and in [9] was Active.
Turning to `O=C1OC[C@@H]2[C@@H](O)[C@H](O)[C@H](F)[C@@H](O)N12`, the GI50 in [1], in series [2], in series [3], in [4], in series [5] and in series [6] was above 100 µM in each case.
As for `CCCCCCCCCCCCS(=O)(=O)[C@@H]1[C@@H](OC)[C@@H](O)[C@H](O)[C@H]2COC(=O)N21`, the GI50 in [1] was found to be 15 µM; in series [2] it was 20 µM; in series [3] it was 20 µM; in series [4], 21 µM; in [5], 17 µM; in [6], 21 µM.
Consider `CCCCCCCCCCCCS[C@@H]1[C@@H](O)[C@@H](O)[C@H](O)[C@H]2COC(=O)N21`, for which the 50% growth inhibitory concentration (GI50) in [1] came out at 18 µM; in [2], 26 µM; in [3], 19 µM; in [4], 25 µM; in series [5] it was 25 µM; in series [6], 23 µM.
`O=c1[nH]cc(F)c(=O)[nH]1` [FLUOROURACIL]: the GI50 stood at 2.2 µM in [1]; 5.5 µM in series [2]; 15 µM in series [3]; 4.3 µM in series [4]; 47 µM in series [5]; 49 µM in series [6].
With `CCCCCCCCCCCCS(=O)(=O)[C@@H]1[C@@H](F)[C@@H](O)[C@H](O)[C@H]2COC(=O)N21`, the concentration for 50% growth inhibition (GI50) in [1] is 2.9 µM; in [2], 7.4 µM; in [3] it was 3.1 µM; in series [4], 3.6 µM; in series [5], 10 µM; in series [6], 4.3 µM.
As to `CCCCCCCCCCCCS[C@@H]1[C@H](O)[C@@H](O)[C@H](O)[C@H]2COC(=O)N21`, the GI50 in series [1] stood at 16 µM; in [2] it was 17 µM; in series [3], 17 µM; in [4] it was 18 µM; in series [5], 18 µM; in series [6] it was 18 µM.
